# “And” between values parts separate entries of the source, which are not always exact repeats. Equal entries are not always repeated.
# Tests used:
# [1] = Phase 3 population PK model; assay type: in vivo, human
# In short: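 Nonlinear mixed-effects model fitted by FOCE with interaction to pooled plasma and dried-blood-spot LC-MS/MS concentrations from 12 phase 1, 1 phase 2b/3 and 1 phase 3 study (healthy participants and migraine patients, single/multiple oral doses). Plasma LLOQ 0.1 or 1.0 ng/mL, DBS 2.5 ng/mL. Below-LLOQ samples and |CWRES| > 6 excluded. Log-normal IIV. Covariates added stepwise (ΔOFV 6.63, P < 0.01).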
# OATP1B3 = details: cited from earlier work
# OATP1B1 = details: cited from earlier work
# [2] = tested on: calcitonin gene-related peptide receptor; details: plasma concentration threshold; cited from earlier work
# [3] = tested on: cytochrome P450 3A4 (CYP3A4); details: cited from earlier work
# [4] = Phase 3 Model, fractional covariate effect
# [5] = Phase 3 Model, multiple rifampin doses and a single atogepant dose
# [6] = Phase 3 Model, proportional residual error
# [7] = Phase 3 Model, single-dose atogepant and single-dose rifampin
structure (smiles),measurement,setting,value
"C[C@@H]1[C@H](c2c(F)ccc(F)c2F)C[C@H](NC(=O)c2cnc3c(c2)C[C@@]2(C3)C(=O)Nc3ncccc32)C(=O)N1CC(F)(F)F [atogepant, Atogepant]",Blood concentrations as percentage of those in plasma,[1]; Phase 3 Model,57.3%
same,Blood-plasma ratio,[1]; Phase 3 Model,0.573
same,Effect of concomitant statins on CL/F and Frel,[1]; Phase 3 Model,not found to have a significant effect
same,Fraction zero-order absorption (Fk0),[1]; Phase 3 Model,0.693
same,Frel at the 60-mg dose compared with the 10-mg dose,[1]; Phase 3 Model,approximately 1.24 fold
same,Higher Frel with coadministration of itraconazole,[1]; Phase 3 Model,1.95 fold
same,IIV on CL/F,[1]; Phase 3 Model,15.6 % CV
same,IIV on Frel,[1]; Phase 3 Model,48.4 % CV
same,IIV on Q/F,[1]; Phase 3 Model,68.6 % CV
same,IIV on Tk0,[1]; Phase 3 Model,40.4 % CV
same,IIV on V2/F,[1]; Phase 3 Model,77.5 % CV
same,IOV on Frel,[1]; Phase 3 Model,19.3 % CV
same,Duration zero-order absorption [Tk0 (h)],"[1]; Phase 3 Model, 60 mg reference dose",0.908 h
same,Residual variability error term,"[1]; Phase 3 Model, CGP-PK-02",22.8 % CV
same,Residual variability error term,"[1]; Phase 3 Model, EM phase 2b/3 study",58.5 % CV
same,Lower CL/F with coadministration of quinidine,"[1]; Phase 3 Model, P-gp inhibitor",28.5%
same,Residual variability error term,"[1]; Phase 3 Model, all phase 1 studies except CGP-PK-02",30.7 % CV
same,"CovQ/F,V2/F","[1]; Phase 3 Model, covariance of IIV",0.422
same,Food effect on ALAG,[1]; [4],0.672
same,Itraconazole effect on Frel,[1]; [4],0.949
same,Rifampin effect on Frel after first dose,[1]; [4],1.42
same,Rifampin effect on Frel following multiple doses,[1]; [4],−0.248
same,Apparent clearance healthy participants [CL/F (L/h)],"[1]; Phase 3 Model, healthy participants",22.9 L/h
same,Absorption lag time following a high-fat meal,"[1]; Phase 3 Model, high-fat meal",0.46 h
same,Decrease of Frel with multiple rifampin doses,[1]; [5],24.8%
same,Increase of CL/F with multiple rifampin doses,[1]; [5],1.82 fold
same,Apparent clearance patients [CL/F (L/h)],"[1]; Phase 3 Model, patients with EM",17.4 L/h
same,CL/F lower in patients than in healthy participants,"[1]; Phase 3 Model, patients with EM vs healthy participants",23.7%
same,Residual variability error term,"[1]; Phase 3 Model, phase 3 studies",49.1 % CV
same,Exponential weight effect on V1/F,"[1]; Phase 3 Model, power exponent, body weight/76.8 kg",0.411
same,Exponential dose effect on Frel,"[1]; Phase 3 Model, power exponent, dose/60 mg",0.119
same,σprop,[1]; [6],0.307
same,σprop (ADVANCE and PROGRESS studies),[1]; [6],0.491
same,σprop (study CGP-MD-01),[1]; [6],0.585
same,σprop (study CGP-PK-02),[1]; [6],0.228
same,Lower CL/F with severe hepatic impairment,"[1]; Phase 3 Model, relative to normal liver function or mild or moderate hepatic impairment",36.6%
same,Higher Frel with single-dose rifampin,[1]; [7],2.4 fold
same,Lower CL/F with single-dose rifampin,[1]; [7],~ 13% and 12.8%
same,Lower CL/F with coadministration of itraconazole,"[1]; Phase 3 Model, strong CYP3A4 inhibitor",66.2%
same,ω^2CL/F,"[1]; Phase 3 Model, variance of IIV",0.0243
same,ω^2Frel,"[1]; Phase 3 Model, variance of IIV",0.234
same,ω^2Q/F,"[1]; Phase 3 Model, variance of IIV",0.471
same,ω^2V2/F,"[1]; Phase 3 Model, variance of IIV",0.601
same,ω^2tk0,"[1]; Phase 3 Model, variance of IIV",0.163
same,ω^2IOVFrel,"[1]; Phase 3 Model, variance of IOV",0.0373
same,Lag time [ALAG (h)],"[1]; Phase 3 Model, without food",0.276 h
same,Vd/F,"[1]; human, plasma, oral",86.1 L
same,Transporter substrate status,OATP1B3,substrate
same,Transporter substrate status,OATP1B1,substrate
same,EC90 (effective concentration that results in 90% inhibition of the CGRP receptor),[2],8.4 ng/mL
same,Metabolizing enzyme,[3],primarily metabolized by cytochrome P450 3A4 (CYP3A4)

# From paper PMC12783166 (Clinical Pharmacokinetics, 2025)
